From ChEMBL document CHEMBL4689842, “EUbOPEN Chemogenomics Library wave 1” (2021)

Tested on: Fibroblast
Assay: Multiplex assay against human fibroblast
Type: toxicity, cell-based
Procedure, shortened: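 Cells were classed with CellPathfinder machine-learning gating, first as Hoechst high-intensity objects or normal cells, then (normal cells) as healthy, pyknosed or fragmented nuclei, and finally (pyknosed cells) as mitotic or apoptotic. Staining of live cells at seeding used Hoechst33342, BioTracker Green Microtubule Cytoskeleton Dye, MitoTracker Red and Annexin V Alexa Fluor 680, with imaging on a CQ1 microscope at 37°C and 5% CO2 after compound addition. Tubulin, mitochondrial-mass and membrane-permeability phenotypes are per cents of healthy-nucleus cells.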

[1] = 12 h, 1 µM, compound concentration 1 uM, replicate 1
[2] = 12 h, 1 µM, compound concentration 1 uM, replicate 2
[3] = 12 h, 10 µM, compound concentration 10 uM, replicate 1
[4] = 12 h, 10 µM, compound concentration 10 uM, replicate 2
[5] = 24 h, 1 µM, compound concentration 1 uM, replicate 1
[6] = 24 h, 1 µM, compound concentration 1 uM, replicate 2
[7] = 24 h, 10 µM, compound concentration 10 uM, replicate 1
[8] = 24 h, 10 µM, compound concentration 10 uM, replicate 2
[9] = 48 h, 1 µM, compound concentration 1 uM, replicate 1
[10] = 48 h, 1 µM, compound concentration 1 uM, replicate 2
[11] = 48 h, 10 µM, compound concentration 10 uM, replicate 1
[12] = 48 h, 10 µM, compound concentration 10 uM, replicate 2

Cl.O=C(O)c1cc(-c2ccc(C3CCNCC3)cc2)c2ccc(-c3ccc(C(F)(F)F)cc3)cc2c1
Population Apoptotic (%) [1]: 65% | Population Fragmented Nuclei (%) [1]: 31% | Population Healthy Nuclei (%) [1]: 31% | Population Hoechst High Intensity Objects (%) [1]: 20% | Population Membrane Permeable-Phenotype (%) [1]: 31% | Population Mitochondria Different-Phenotype (%) [1]: 5% | Population Mitotic Cells (%) [1]: 34% | Population Normal (%) [1]: 79% | Population Pyknosed Nuclei (%) [1]: 37% | Population Tubulin-Different-Phenotype (%) [1]: 21% | Total Cell Count [1]: 77 | Population Apoptotic (%) [2]: 50% | Population Fragmented Nuclei (%) [2]: 11% | Population Healthy Nuclei (%) [2]: 83% | Population Hoechst High Intensity Objects (%) [2]: 5% | Population Membrane Permeable-Phenotype (%) [2]: 3% | Population Mitochondria Different-Phenotype (%) [2]: 16% | Population Mitotic Cells (%) [2]: 50% | Population Normal (%) [2]: 94% | Population Pyknosed Nuclei (%) [2]: 5% | Population Tubulin-Different-Phenotype (%) [2]: 36% | Total Cell Count [2]: 60 | Population Apoptotic (%) [3]: 62% | Population Fragmented Nuclei (%) [3]: 27% | Population Healthy Nuclei (%) [3]: 40% | Population Hoechst High Intensity Objects (%) [3]: 18% | Population Membrane Permeable-Phenotype (%) [3]: 5% | Population Mitochondria Different-Phenotype (%) [3]: 20% | Population Mitotic Cells (%) [3]: 37% | Population Normal (%) [3]: 81% | Population Pyknosed Nuclei (%) [3]: 32% | Population Tubulin-Different-Phenotype (%) [3]: 57% | Total Cell Count [3]: 122 | Population Apoptotic (%) [4]: 60% | Population Fragmented Nuclei (%) [4]: 14% | Population Healthy Nuclei (%) [4]: 64% | Population Hoechst High Intensity Objects (%) [4]: 14% | Population Membrane Permeable-Phenotype (%) [4]: 10% | Population Mitochondria Different-Phenotype (%) [4]: 13% | Population Mitotic Cells (%) [4]: 40% | Population Normal (%) [4]: 85% | Population Pyknosed Nuclei (%) [4]: 21% | Population Tubulin-Different-Phenotype (%) [4]: 23% | Total Cell Count [4]: 38 | Population Apoptotic (%) [5]: 62% | Population Fragmented Nuclei (%) [5]: 24% | Population Healthy Nuclei (%) [5]: 47% | Population Hoechst High Intensity Objects (%) [5]: 21% | Population Membrane Permeable-Phenotype (%) [5]: 44% | Population Mitochondria Different-Phenotype (%) [5]: 7% | Population Mitotic Cells (%) [5]: 37% | Population Normal (%) [5]: 78% | Population Pyknosed Nuclei (%) [5]: 28% | Population Tubulin-Different-Phenotype (%) [5]: 44% | Total Cell Count [5]: 73 | Population Apoptotic (%) [6]: 20% | Population Fragmented Nuclei (%) [6]: 11% | Population Healthy Nuclei (%) [6]: 79% | Population Hoechst High Intensity Objects (%) [6]: 3% | Population Membrane Permeable-Phenotype (%) [6]: 4% | Population Mitochondria Different-Phenotype (%) [6]: 9% | Population Mitotic Cells (%) [6]: 80% | Population Normal (%) [6]: 96% | Population Pyknosed Nuclei (%) [6]: 9% | Population Tubulin-Different-Phenotype (%) [6]: 30% | Total Cell Count [6]: 62 | Population Apoptotic (%) [7]: 53% | Population Fragmented Nuclei (%) [7]: 35% | Population Healthy Nuclei (%) [7]: 36% | Population Hoechst High Intensity Objects (%) [7]: 15% | Population Membrane Permeable-Phenotype (%) [7]: 12% | Population Mitochondria Different-Phenotype (%) [7]: 27% | Population Mitotic Cells (%) [7]: 46% | Population Normal (%) [7]: 84% | Population Pyknosed Nuclei (%) [7]: 28% | Population Tubulin-Different-Phenotype (%) [7]: 62% | Total Cell Count [7]: 131 | Population Apoptotic (%) [8]: 61% | Population Fragmented Nuclei (%) [8]: 17% | Population Healthy Nuclei (%) [8]: 61% | Population Hoechst High Intensity Objects (%) [8]: 8% | Population Membrane Permeable-Phenotype (%) [8]: 7% | Population Mitochondria Different-Phenotype (%) [8]: 5% | Population Mitotic Cells (%) [8]: 38% | Population Normal (%) [8]: 91% | Population Pyknosed Nuclei (%) [8]: 20% | Population Tubulin-Different-Phenotype (%) [8]: 16% | Total Cell Count [8]: 56 | Population Apoptotic (%) [9]: 50% | Population Fragmented Nuclei (%) [9]: 30% | Population Healthy Nuclei (%) [9]: 40% | Population Hoechst High Intensity Objects (%) [9]: 20% | Population Membrane Permeable-Phenotype (%) [9]: 48% | Population Mitochondria Different-Phenotype (%) [9]: 0% | Population Mitotic Cells (%) [9]: 50% | Population Normal (%) [9]: 79% | Population Pyknosed Nuclei (%) [9]: 29% | Population Tubulin-Different-Phenotype (%) [9]: 40% | Total Cell Count [9]: 78 | Population Apoptotic (%) [10]: 100% | Population Fragmented Nuclei (%) [10]: 16% | Population Healthy Nuclei (%) [10]: 82% | Population Hoechst High Intensity Objects (%) [10]: 8% | Population Membrane Permeable-Phenotype (%) [10]: 6% | Population Mitochondria Different-Phenotype (%) [10]: 2% | Population Mitotic Cells (%) [10]: 0% | Population Normal (%) [10]: 91% | Population Pyknosed Nuclei (%) [10]: 1% | Population Tubulin-Different-Phenotype (%) [10]: 26% | Total Cell Count [10]: 104 | Population Apoptotic (%) [11]: 76% | Population Fragmented Nuclei (%) [11]: 42% | Population Healthy Nuclei (%) [11]: 46% | Population Hoechst High Intensity Objects (%) [11]: 21% | Population Membrane Permeable-Phenotype (%) [11]: 11% | Population Mitochondria Different-Phenotype (%) [11]: 9% | Population Mitotic Cells (%) [11]: 23% | Population Normal (%) [11]: 78% | Population Pyknosed Nuclei (%) [11]: 11% | Population Tubulin-Different-Phenotype (%) [11]: 37% | Total Cell Count [11]: 146 | Population Apoptotic (%) [12]: 100% | Population Fragmented Nuclei (%) [12]: 57% | Population Healthy Nuclei (%) [12]: 38% | Population Hoechst High Intensity Objects (%) [12]: 9% | Population Membrane Permeable-Phenotype (%) [12]: 4% | Population Mitochondria Different-Phenotype (%) [12]: 12% | Population Mitotic Cells (%) [12]: 0% | Population Normal (%) [12]: 90% | Population Pyknosed Nuclei (%) [12]: 3% | Population Tubulin-Different-Phenotype (%) [12]: 58% | Total Cell Count [12]: 139
